# The source made the active and inactive calls. The calls are words filed in the database; no cut-off is given here.
# What was measured:
# [1] = target: T1, Proteinase-activated receptor 1 (Homo sapiens) (UniProt P25116); experiment: (§1) Antagonist activity at PAR1 in human EAhy926 cells assessed as inhibition of TFLLRN-NH2-induced intracellular calcium mobilization pretreated for 15 mins followed by TFLLRN-NH2 addition measured at 5 secs interval for 250 secs by Fluo-4/AM dye based fluorescence assay; assay type: functional, cell-based; parameters: concentration or dose not given beside the values
# T1 sequence (whole entry): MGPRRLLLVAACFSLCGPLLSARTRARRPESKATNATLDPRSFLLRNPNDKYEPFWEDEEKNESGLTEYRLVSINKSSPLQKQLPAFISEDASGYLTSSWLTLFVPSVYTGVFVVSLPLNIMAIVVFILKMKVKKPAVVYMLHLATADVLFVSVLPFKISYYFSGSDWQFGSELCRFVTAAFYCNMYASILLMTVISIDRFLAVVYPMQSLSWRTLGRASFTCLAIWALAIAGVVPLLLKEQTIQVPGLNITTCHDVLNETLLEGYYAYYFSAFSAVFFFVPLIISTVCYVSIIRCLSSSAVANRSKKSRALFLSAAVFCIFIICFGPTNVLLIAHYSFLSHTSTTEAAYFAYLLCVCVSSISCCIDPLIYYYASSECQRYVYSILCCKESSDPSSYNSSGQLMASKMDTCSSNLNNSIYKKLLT
# Outline: (§2)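 EA.hy926 cells were used at passage 2–11, seeded at 25,000/well and grown 40–48 h at 37 °C to >80% confluence. Cells were loaded with Fluo-4/AM (2 μM) in HBSS-HEPES containing 2.5 mM probenecid, pH 7.4, for 40–50 min, then washed twice. Antagonist in 10% DMSO vehicle was added for 15 min at 37 °C before agonist. Agonist was 5 μM TFLLRN-NH₂; ex 485/em 525 nm.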
# [2] = target: T2, Proteinase-activated receptor 1 (Homo sapiens, UniProt P25116); experiment: as §1; assay type: functional, cell-based; outline: as §2
# T2 sequence (P25116 whole entry): T1 sequence (whole entry)
# [3] = target: Proteinase-activated receptor 2 (Homo sapiens) (UniProt P55085); experiment: Antagonist activity at PAR2 in human EAhy926 cells assessed as inhibition of SLIGKV-NH2-induced intracellular calcium mobilization at 10 uM pretreated for 15 mins followed by SLIGKV-NH2 addition measured at 5 secs interval for 250 secs by Fluo-4/AM dye based fluorescence assay; assay type: functional, cell-based
# Outline: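 EA.hy926 monolayers were Fluo-4/AM-loaded (2 μM, with 2.5 mM probenecid in HBSS-HEPES) and pretreated 15 min at 37 °C with 10 μM antagonist in 10% DMSO vehicle. They were then stimulated with 3.16 μM SLIGKV-NH₂. Fluorescence (485/525 nm) was read every 5 s. The peak rise over basal, divided by basal, was normalized to the vehicle well.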
# [4] = target: T1, Proteinase-activated receptor 1 (Homo sapiens); experiment: Negative allosteric modulation of PAR1 in human EAhy926 cells assessed as inhibition of TFLLRN-NH2-induced intracellular calcium mobilization at 10 uM pretreated for 20 to 30 mins followed by compound washout and subsequent incubation for 10 mins prior to TFLLRN-NH2 addition measured at 5 secs interval for 250 secs by Fluo-4/AM dye based fluorescence assay; assay type: functional, cell-based
# Outline: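 EA.hy926 cells grown 40–48 h to confluence, loaded with Fluo-4/AM in HBSS-HEPES with 2.5 mM probenecid for 40–50 min at 37 °C, washed. Antagonist or vehicle (10% DMSO) added for 20–30 min, then washed twice with buffer, 10 min at 37 °C each. TFLLRN-NH2 (5 μM) added; emission 525 nm (ex 485) read against basal.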
# [5] = target: T1, Proteinase-activated receptor 1 (Homo sapiens); experiment: Antagonist activity at PAR1 in human EAhy926 cells assessed as inhibition of TFLLRN-NH2-induced intracellular calcium mobilization at 10 uM pretreated for 15 mins followed by TFLLRN-NH2 addition measured at 5 secs interval for 250 secs by Fluo-4/AM dye based fluorescence assay; assay type: functional, cell-based
# [6] = target: T3, Proteinase-activated receptor 2 (Homo sapiens, UniProt P55085); experiment: Antagonist activity at PAR2 in human EAhy926 cells assessed as inhibition of SLIGKV-NH2-induced intracellular calcium mobilization pretreated for 15 mins followed by SLIGKV-NH2 addition measured at 5 secs interval for 250 secs by Fluo-4/AM dye based fluorescence assay; assay type: functional, cell-based
# T3 sequence (P55085 whole entry): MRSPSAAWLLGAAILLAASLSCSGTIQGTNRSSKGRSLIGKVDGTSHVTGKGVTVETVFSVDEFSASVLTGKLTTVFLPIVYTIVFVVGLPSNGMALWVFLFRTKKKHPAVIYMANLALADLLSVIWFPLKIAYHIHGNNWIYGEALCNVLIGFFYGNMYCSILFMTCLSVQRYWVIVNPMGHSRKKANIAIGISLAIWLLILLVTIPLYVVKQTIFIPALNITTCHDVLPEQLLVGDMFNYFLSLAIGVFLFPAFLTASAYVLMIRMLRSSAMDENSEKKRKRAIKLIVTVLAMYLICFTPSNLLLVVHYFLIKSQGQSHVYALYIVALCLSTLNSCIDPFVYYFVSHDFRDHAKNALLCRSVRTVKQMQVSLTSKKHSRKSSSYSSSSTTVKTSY
# Outline: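 EA.hy926 monolayers (25,000 cells/well, 40–48 h) were loaded with 2 µM Fluo-4/AM for 40–50 min at 37 °C in HBSS-HEPES with 2.5 mM probenecid, pH 7.4. Antagonist in 10% DMSO vehicle was added for 15 min at 37 °C, then SLIGKV-NH2 (5 µM for curves, 3.16 µM for selectivity). Read at ex485/em525, 20 basal scans. Peak RFU/basal was normalised to a same-column vehicle well; curves from ≥3 repeats fitted by 4-parameter regression.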
# [7] = target: Proteinase-activated receptor 2 (Homo sapiens) (UniProt P55085); assay type: functional, cell-based; settings: 0.316 uM
# [8] = target: T1, Proteinase-activated receptor 1 (Homo sapiens); assay type: functional, cell-based; settings: 0.316 uM
# [9] = target: T1, Proteinase-activated receptor 1 (Homo sapiens); settings: 0.316 uM
smiles,measurement,setting,value
C#CCCC(=O)NCC[C@H](NC(=O)[C@H](Cc1ccc(F)c(F)c1)NC(=O)Nc1ccc2c(CN3CCCC3)nn(Cc3c(Cl)cccc3Cl)c2c1)C(=O)NCc1ccccc1,inhibition,[1],76%
same,IC50,[2]; read-out: pIC50 (converted),316 nM
CCCCNc1cccc(NC(=O)c2ccccc2Br)c1,IC50,[2]; read-out: IC50,970 nM
same,inhibition,[3],inactive
same,inhibition,[4],Active
CCCCC(=O)Nc1cccc(NC(=O)c2ccccc2Br)c1,inhibition,[1],49%
CC(C)CC(=O)Nc1cccc(NC(=O)c2ccccc2Br)c1,inhibition,[1],74%
same,IC50,[2]; read-out: IC50,3160 nM
same,inhibition,[4],Active
Clc1ccc(Cn2c(Cc3ccccc3)nc3ccccc32)cc1,inhibition,[5],inactive
CC[C@H](C)[C@H](NC(=O)[C@H](CC1CCCCC1)NC(=O)c1ccno1)C(=O)NCc1ccccc1OC,inhibition,[5],inactive
same,IC50,[6],1700 nM
CCCC(=O)Nc1cccc(NC(=O)c2ccccc2Br)c1,IC50,[2]; read-out: IC50,850 nM
same,inhibition,[3],inactive
same,inhibition,[4],Active
CCOc1cc2c(c(F)c1OCC)C(=N)N(CC(=O)c1cc(N3CCOCC3)c(OC)c(C(C)(C)C)c1)C2 [ATOPAXAR],inhibition,[1],94%
same,IC50,[2]; read-out: IC50,33 nM
same,inhibition,[7],inactive
NCC[C@H](NC(=O)[C@H](Cc1ccc(F)c(F)c1)NC(=O)Nc1ccc2c(CN3CCCC3)nn(Cc3c(Cl)cccc3Cl)c2c1)C(=O)NCc1ccccc1,IC50,[2]; read-out: IC50,20 nM
same,inhibition,[7],inactive
same,inhibition,[8],Active
CCCC(=O)Nc1cccc(NC(=O)c2ccccc2N=[N+]=[N-])c1,inhibition,[1],77%
same,IC50,[2]; read-out: IC50,94000 nM
CCOC(=O)N[C@@H]1CC[C@@H]2[C@@H](C1)C[C@H]1C(=O)O[C@H](C)[C@H]1[C@H]2/C=C/c1ccc(-c2cccc(F)c2)cn1,inhibition,[7],inactive
same,inhibition,[9],inactive
CCC(=O)Nc1cccc(NC(=O)c2ccccc2Br)c1,inhibition,[1],68%
same,IC50,[2]; read-out: IC50,3300 to 3310 nM
same,IC50,[2]; read-out: pIC50 (converted),3160 nM
C#CCCC(=O)Nc1cccc(NC(=O)c2ccccc2Br)c1,inhibition,[1],79%
same,IC50,[2]; read-out: IC50,81000 nM
same,IC50,[2]; read-out: pIC50 (converted),100000 nM

# From ChEMBL document CHEMBL4219243, “Characterization of Protease-Activated Receptor (PAR) ligands: Parmodulins are reversible allosteric inhibitors of PAR1-driven calcium mobilization in endothelial cells” (Bioorg Med Chem, 2018)
